Measurements taken from ChEMBL document CHEMBL1142233, “Treatment of diabetes and atherosclerosis by inhibiting fatty-acid-binding protein aP2” (2007).
The source made the active and inactive calls. No cut-off for these calls is given here.

Experiments:
[1] = tested on: Mus musculus; assay: Increase in insulin-stimulated AKT serine 473 phosphorylation in ob/ob mouse adipose tissue at 40 mg/kg/day, po relative to control; type: functional, organism-based
In short: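 Male ob/ob mice were dosed by oral gavage at 40 mg kg⁻¹ d⁻¹ or with vehicle. After 6 h food withdrawal and tribromoethanol anaesthesia, insulin (2 IU kg⁻¹) or PBS went into the portal vein. Adipose tissue was taken 3 min later, lysed and immunoblotted for IRβ pTyr1162/1163, AKT pSer473 and total proteins. Signals were quantified by densitometry.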

[2] = tested on: Mus musculus; assay: Attenuation of fatty infiltration of liver in ob/ob mouse at 40 mg/kg/day, po; type: functional, organism-based
In short: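 Male ob/ob mice given daily oral gavage for 6 weeks starting at 8 weeks of age. Liver sections stained with haematoxylin and eosin; n = 6 per group.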

[3] = tested on: Mus musculus; assay: Decrease in triglyceride level in ob/ob mouse at 40 mg/kg/day, po after 6 weeks relative to control; type: functional
[4] = tested on: Mus musculus; assay: Effect on cholesterol level in ob/ob mouse at 40 mg/kg/day, po after 6 weeks relative to control; type: functional
In short: (§1)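 Male ob/ob mice given oral gavage daily for 6 weeks from 8 weeks old, n = 6 per group. Blood taken after 6 h fast before and after treatment; fed glucose taken at week 2. Glucose by meter on 3 μl whole blood, insulin by ultrasensitive ELISA, cholesterol, FFA and glycerol by colorimetric microplate assays.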

[5] = tested on: Mus musculus; assay: Effect on free fatty acid level in 5-week old apoE-/- C57BL/6J mouse fed on western diet and administered with 15 mg/kg/day, po drug at 12 week in 12-18 week late intervention study; type: functional
In short: (§2)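 Male Apoe−/− mice on western diet (21% fat, 0.21% cholesterol) from 4–5 weeks of age. Oral gavage for 6 weeks from age 5 or 12 weeks; vehicle 10% 1-methyl-2-pyrrolidone, 5% cremophor EL with ethanol in water. Blood taken after 6 h fast before and after treatment. Glucose by meter; insulin by ELISA; lipids and glycerol colorimetric.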

[6] = tested on: Mus musculus; assay: Increase in glucose uptake in gastrocnemius muscle in ob/ob mouse at 40 mg/kg/day, po after 4 weeks by hyperinsulinemic-euglycaemic clamp studies relative to control; type: functional, organism-based
In short: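 Ob/ob mice after 4 weeks of treatment, jugular catheterized 4 days earlier. Clamp with insulin at 12.5 mU kg⁻¹ min⁻¹, variable 25% glucose to hold basal glucose, and ³H-glucose at 0.1 μCi min⁻¹ with 2-¹⁴C-DG. Tissue uptake computed from the fitted plasma 2-¹⁴C-DG curve and tissue 2-¹⁴C-DG-6-phosphate content. n = 7 and 9.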

[7] = tested on: Mus musculus; assay: Effect on cholesterol level in 5-week old apoE-/- C57BL/6J mouse fed on western diet and administered with 15 mg/kg/day, po drug at 12 week in 12-18 week late intervention study; type: functional; in short: as §2
[8] = tested on: Mus musculus; assay: Effect on glycerol level in 5-week old apoE-/- C57BL/6J mouse fed on western diet and administered with 15 mg/kg/day, po drug at 12 week in 12-18 week late intervention study; type: functional; in short: as §2
[9] = tested on: THP-1; assay: Reduction of IL6 expression in human THP1 cells expressing aP2 relative to control; type: functional, cell-based
[10] = tested on: Macrophage; assay: Reduction in total cholesterol ester content in mouse aP2+/+ macrophage cells at 25 uM relative to control; type: functional, cell-based
[11] = organism: Mus musculus; assay: Decrease in glucose level in wild type mouse fed on high fat diet after 4 weeks by glucose tolerance test relative to control; type: functional, organism-based
In short: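 Wild-type C57BL/6J mice on 60% fat diet from 4 weeks of age, gavaged with 40 mg kg⁻¹ d⁻¹ or vehicle for 4 weeks starting at 20 weeks of age. Glucose tolerance tested with 1.5 g kg⁻¹ intraperitoneal glucose after an overnight fast.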

[12] = Decrease in MCP1 production in mouse aP2-/-R macrophage cells (re-expression of aP2) after 24 hrs; type: functional, cell-based
In short: (§3)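 Immortalized mouse macrophage lines (aP2−/−R re-expressing aP2) kept 24 h in RPMI plus 5% LPDS with inhibitor 0–25 μM in DMSO. MCP-1 in supernatant measured by ELISA and expressed relative to inhibitor-free cells of each line. At least triplicate.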

[13] = tested on: Mus musculus; assay: Increase in adiponectin level in ob/ob mouse plasma at 40 mg/kg/day, po after 6 weeks relative to control; type: functional, organism-based
In short: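 Plasma from male ob/ob mice after 6 weeks of daily oral gavage (started at 8 weeks), 6 h fasted, n = 6 per group. Adiponectin measured by ELISA.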

[14] = tested on: Mus musculus; assay: Decrease in IL6 expression in ob/ob mouse adipose tissue at 40 mg/kg/day, po; type: functional, organism-based
[15] = Reduction of IL6 expression mouse aP2-/-R macrophage cells (re-expression of aP2) relative to control; type: functional, cell-based
In short: (§4)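 Mouse aP2⁺/⁺ and aP2-reconstituted aP2⁻/⁻ macrophage lines were grown in RPMI with FBS or 5% LPDS, with inhibitor in DMSO or vehicle. Mcp-1, Il1β, Il6 and Tnf mRNA were measured by SYBR Green qRT-PCR (annealing at 58 °C, 50 cycles), normalized to 18s rRNA and then to untreated cells. Mean ± s.e.m.; at least triplicate.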

[16] = tested on: Macrophage; assay: Reduction of IL1-beta expressed in mouse aP2+/+ macrophage cells relative to control; type: functional, cell-based; in short: as §4
[17] = tested on: THP-1; assay: Decrease in MCP1 production in human THP1 cells expressing aP2 after 24 hrs; type: functional, cell-based
In short: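 THP-1 monocytes differentiated with 100 nM PMA for 24 h. Incubated 24 h in RPMI with 5% lipoprotein-deficient serum with inhibitor 0–25 μM in DMSO. Supernatant MCP-1 measured by ELISA and normalized to cellular protein. At least triplicate.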

[18] = tested on: Mus musculus; assay: Decrease in blood glucose level in fed ob/ob mouse at 40 mg/kg/day, po after 2 weeks; type: functional, organism-based; in short: as §1
[19] = tested on: Mus musculus; assay: Effect on free fatty acid level in 5-week old apoE-/- C57BL/6J mouse fed on western diet and 15 mg/kg/day, po drug simultaneously in 5-11 week early intervention study; type: functional; in short: as §2
[20] = tested on: Macrophage; assay: Decrease in MCP1 production in mouse aP2+/+ macrophage cells after 24 hrs; type: functional, cell-based; in short: as §3
[21] = tested on: Mus musculus; assay: Effect on cholesterol level in 5-week old apoE -/- C57BL/6J mouse fed on western diet and 15 mg/kg/day, po drug simultaneously in 5-11 week early intervention study; type: functional; in short: as §2
[22] = organism: Mus musculus; assay: Decrease in fatty acid uptake in wild type mouse aP2+/+ mal1+/+ preadipocytes after 24 hrs; type: functional
In short: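 Immortalized mouse pre-adipocytes differentiated with dexamethasone, IBMX, rosiglitazone and insulin, then insulin alone. Cells incubated 24 h in DMEM with 2% FBS plus inhibitor, then moved to DMEM with 2% BSA and given ³H-stearate at 37 °C for 30 min. Lysate counted by scintillation; values normalized to protein and expressed as % of untreated.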

[23] = tested on: Mus musculus; assay: Effect on insulin level in 5-week old apoE-/- C57BL/6J mouse fed on western diet and 15 mg/kg/day, po drug simultaneously in 5-11 week early intervention study; type: functional; in short: as §2

CCc1c(-c2ccccc2)c(-c2ccccc2)nn1-c1ccccc1-c1cccc(OCC(=O)O)c1
Activity [1]: Active | Activity [2]: Active | Activity [3]: 58 mg/dL | Activity [4]: 285.3 mg/dL | Activity [5]: 2.55 mM | Activity [6]: Active | Activity [7]: 2277.2 mg/dL | Activity [8]: 3.55 mM | Activity [9]: Active | Activity [10]: Active | Activity [11]: Active | Activity [12]: Active | Activity [13]: Active | Activity [14]: Active | Activity [15]: Active | Activity [16]: Active | Activity [17]: Dose-dependent effect | Activity [18]: Active | Activity [19]: 2 mM | Activity [20]: Active | Activity [21]: 1465.3 mg/dL | Activity [22]: Dose-dependent effect | Activity [23]: 0.5 ng/mL
